ChEMBL document CHEMBL3992526, “Antagonizing NOD2 Signaling with Conjugates of Paclitaxel and Muramyl Dipeptide Derivatives Sensitizes Paclitaxel Therapy and Significantly Prevents Tumor Metastasis” (J Med Chem, 2017)
Activity calls are given as the source filed them. No cut-off for these calls is given here.

Experiments:
[1] = Cmax in tumor of LLC tumor bearing C57BL/6N mouse assessed as MDA-linker level at 30 mg/kg, iv by LC-MS/MS analysis; format: ADME, organism-based, Neoplasm; parameters: dose 30 mg/kg, route intravenous; conditions: in vivo
Outline: (§1)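 LLC tumor-bearing mice received a single iv injection at 30 mg/kg; tumor tissue was sampled over time and assayed for intact conjugate and its metabolites PTX and MDA-linker. Tmax in h and Cmax in nmol/g tumor were reported, n=5 mice.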

[2] = Tmax in tumor of LLC tumor bearing C57BL/6N mouse assessed as MDA-linker level at 30 mg/kg, iv by LC-MS/MS analysis; format: ADME, organism-based, Neoplasm; conditions: in vivo; outline: as §1
[3] = AUC (0 to t) in tumor of LLC tumor bearing C57BL/6N mouse assessed as MDA-linker level at 30 mg/kg, iv up to 24 hrs by LC-MS/MS analysis; format: ADME, organism-based, Neoplasm; conditions: in vivo; outline: as §1
[4] = Tmax in tumor of LLC tumor bearing C57BL/6N mouse assessed as paclitaxel level at 30 mg/kg, iv by LC-MS/MS analysis; format: ADME, organism-based, Neoplasm; conditions: in vivo; outline: as §1
[5] = Cmax in tumor of LLC tumor bearing C57BL/6N mouse at 30 mg/kg, iv by LC-MS/MS analysis; format: ADME, organism-based, Neoplasm; parameters: dose 30 mg/kg, route intravenous; conditions: in vivo; outline: as §1
[6] = Cmax in tumor of LLC tumor bearing C57BL/6N mouse assessed as paclitaxel level at 30 mg/kg, iv by LC-MS/MS analysis; format: ADME, organism-based, Neoplasm; parameters: dose 30 mg/kg, route intravenous; conditions: in vivo; outline: as §1
[7] = AUC (0 to t) in tumor of LLC tumor bearing C57BL/6N mouse at 30 mg/kg, iv up to 24 hrs by LC-MS/MS analysis; format: ADME, organism-based, Neoplasm; conditions: in vivo; outline: as §1
[8] = AUC (0 to t) in tumor of LLC tumor bearing C57BL/6N mouse assessed as paclitaxel level at 30 mg/kg, iv up to 24 hrs by LC-MS/MS analysis; format: ADME, organism-based, Neoplasm; conditions: in vivo; outline: as §1
[9] = molecular target: T1, Nucleotide-binding oligomerization domain-containing protein 2 (Homo sapiens, UniProt Q9HC29); experiment: Inhibition of MDP-induced human NOD2 signaling expressed in HEK-Blue cells preincubated for 3 hrs followed by MDP-stimulation for 20 hrs by spectrophotometry based SEAP reporter gene assay; format: cell-based
[10] = Cytotoxicity against HEK-Blue cells expressing human NOD2 assessed as reduction in cell growth at 1.5625 to 50000 nM incubated for 3 hrs by SRB assay; format: cell-based; conditions: 50 µM
[11] = tested on: Lewis lung carcinoma cell line; experiment: Antitumor activity against mouse LLC cells implanted in iv dosed C57BL/6N mouse assessed as tumor growth inhibition; format: functional, organism-based
[12] = molecular target: T1, Nucleotide-binding oligomerization domain-containing protein 2; experiment: Activation of human NOD2 signaling expressed in HEK-Blue cells incubated for 3 hrs by spectrophotometry based SEAP reporter gene assay; format: cell-based
[13] = Cytotoxicity against HEK-Blue cells expressing human NOD2 assessed as reduction in cell growth at 1.5625 to 50000 nM preincubated for 3 hrs followed by MDP-stimulation for 20 hrs by SRB assay; format: cell-based; conditions: 50 µM
[14] = molecular target: T1, Nucleotide-binding oligomerization domain-containing protein 2; experiment: Inhibition of NOD2 signaling in human PBMC derived macrophages assessed as inhibition of MDP-induced IL-6 mRNA expression at 1 to 10 uM preincubated for 1 hr followed by MDP-stimulation for 90 mins by RT-PCR method
[15] = molecular target: T1, Nucleotide-binding oligomerization domain-containing protein 2; experiment: Inhibition of MDP-stimulated human NOD2 activation expressed in HEK-Blue cells assessed as reduction in NOD2-mediated MAPK signaling by measuring decrease in phosphorylated ERK1/2 level preincubated for 1 hr followed by MDP-stimulation for 1 hr by Western blot method; format: cell-based
[16] = tested on: Lewis lung carcinoma cell line; experiment: Potentiation of paclitaxel-induced antitumor activity against mouse LLC cells implanted in C57BL/6N mouse assessed as inhibition of lung tumor metastasis at 30 mg/kg, iv administered once in every two days and paclitaxel treatment once in every four days measured 4 weeks after implantation relative to control; format: functional
[17] = molecular target: T1, Nucleotide-binding oligomerization domain-containing protein 2; experiment: Inhibition of MDP-induced human NOD2 signaling expressed in HEK-Blue cells at 10 uM preincubated for 3 hrs followed by MDP-stimulation for 20 hrs by spectrophotometry based SEAP reporter gene assay relative to control; format: cell-based
[18] = molecular target: T1, Nucleotide-binding oligomerization domain-containing protein 2; experiment: Inhibition of MDP-stimulated NOD2 activation in human PBMC derived macrophages assessed as reduction in NOD2-mediated MAPK signaling by measuring decrease in phosphorylated JNK level preincubated for 1 hr followed by MDP-stimulation for 1 hr by Western blot method
[19] = molecular target: T1, Nucleotide-binding oligomerization domain-containing protein 2; experiment: Inhibition of His-tagged and FLAG-tagged NOD2 (unknown origin) self-oligomerization expressed in HEK293T cells at 10 uM preincubated for 1 hr followed by MDP stimulation for 15 mins by co-immunoprecipitation assay; format: cell-based
[20] = molecular target: T1, Nucleotide-binding oligomerization domain-containing protein 2; experiment: Inhibition of MDP-stimulated human NOD2 activation expressed in HEK-Blue cells assessed as reduction in NOD2-mediated NF-kB signaling by measuring decrease in IkBalpha level preincubated for 1 hr followed by MDP-stimulation for 1 hr by Western blot method; format: cell-based
[21] = molecular target: T1, Nucleotide-binding oligomerization domain-containing protein 2; experiment: Inhibition of MDP-stimulated NOD2 activation in human PBMC derived macrophages assessed as reduction in NOD2-mediated NF-kB signaling by measuring decrease in phosphorylated RIP2 level preincubated for 1 hr followed by MDP-stimulation for 1 hr by Western blot method
[22] = tested on: Lewis lung carcinoma cell line; experiment: Potentiation of paclitaxel-induced antitumor activity against mouse LLC cells implanted in C57BL/6N mouse assessed as reduction in tumor weight at 30 mg/kg, iv administered once in every two days and paclitaxel treatment once in every four days measured 4 weeks after implantation; format: functional, organism-based
[23] = molecular target: T1, Nucleotide-binding oligomerization domain-containing protein 2; experiment: Inhibition of MDP-stimulated NOD2 activation in human PBMC derived macrophages assessed as reduction in NOD2-mediated MAPK signaling by measuring decrease in phosphorylated p38 level preincubated for 1 hr followed by MDP-stimulation for 1 hr by Western blot method
[24] = tested on: Lewis lung carcinoma cell line; experiment: Antitumor activity against mouse LLC cells implanted in C57BL/6N mouse assessed as reduction in tumor weight at 30 mg/kg, iv administered once in every two days measured 4 weeks after implantation; format: functional, organism-based
[25] = Cytotoxicity against HEK-Blue cells expressing human NOD2 assessed as reduction in cell growth at 0.3125 to 10000 nM preincubated for 3 hrs followed by MDP-stimulation for 20 hrs by SRB assay; format: cell-based; conditions: 10 µM
[26] = molecular target: Receptor-interacting serine/threonine-protein kinase 2 (Homo sapiens) (UniProt O43353); experiment: Inhibition of recombinant human N-terminal GST-tagged RIP2 (1 to 299 residues) expressed in baculovirus infected Sf9 cells at 10 uM using MBP as substrate incubated for 60 mins in presence of ATP by ADP-Glo assay
[27] = molecular target: T1, Nucleotide-binding oligomerization domain-containing protein 2; experiment: Inhibition of MDP-stimulated human NOD2 activation expressed in HEK-Blue cells assessed as reduction in NOD2-mediated MAPK signaling by measuring decrease in phosphorylated p38 level preincubated for 1 hr followed by MDP-stimulation for 1 hr by Western blot method; format: cell-based
[28] = molecular target: T1, Nucleotide-binding oligomerization domain-containing protein 2; experiment: Inhibition of MDP-stimulated human NOD2 activation expressed in HEK-Blue cells assessed as reduction in NOD2-mediated NF-kB signaling by measuring decrease in phosphorylated RIP2 level preincubated for 1 hr followed by MDP-stimulation for 1 hr by Western blot method; format: cell-based
[29] = tested on: Lewis lung carcinoma cell line; experiment: Antitumor activity against mouse LLC cells implanted in C57BL/6N mouse assessed as inhibition of lung tumor metastasis at 30 mg/kg, iv administered once in every two days measured 4 weeks after implantation; format: functional, organism-based
[30] = molecular target: T1, Nucleotide-binding oligomerization domain-containing protein 2; experiment: Inhibition of MDP-stimulated human NOD2 activation expressed in HEK-Blue cells assessed as reduction in NOD2-mediated MAPK signaling by measuring decrease in phosphorylated JNK level preincubated for 1 hr followed by MDP-stimulation for 1 hr by Western blot method; format: cell-based
[31] = Cytotoxicity against HEK-Blue cells expressing human NOD2 assessed as reduction in cell growth at 0.3125 to 10000 nM incubated for 3 hrs by SRB assay; format: cell-based; conditions: 10 µM
[32] = molecular target: T1, Nucleotide-binding oligomerization domain-containing protein 2; experiment: Inhibition of MDP-stimulated NOD2 activation in human PBMC derived macrophages assessed as reduction in NOD2-mediated NF-kB signaling by measuring decrease in IkBalpha level preincubated for 1 hr followed by MDP-stimulation for 1 hr by Western blot method
[33] = molecular target: T1, Nucleotide-binding oligomerization domain-containing protein 2; experiment: Inhibition of MDP-stimulated NOD2 activation in human PBMC derived macrophages assessed as reduction in NOD2-mediated MAPK signaling by measuring decrease in phosphorylated ERK1/2 level preincubated for 1 hr followed by MDP-stimulation for 1 hr by Western blot method
[34] = Tmax in tumor of LLC tumor bearing C57BL/6N mouse at 18 mg/kg, iv by LC-MS/MS analysis; format: ADME, organism-based, Neoplasm
Outline: (§2)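 Mice bearing LLC tumors were given a single iv injection at equimolar doses: the conjugate at 30 mg/kg or paclitaxel at 18 mg/kg. Tumor tissue was sampled over time. Intact conjugate, released paclitaxel and MDA-linker were quantified in tumor tissue (nmol/g). Tmax and Cmax were taken from tumor concentration profiles, n=5 per group.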

[35] = Cmax in tumor of LLC tumor bearing C57BL/6N mouse at 18 mg/kg, iv by LC-MS/MS analysis; format: ADME, organism-based, Neoplasm; parameters: dose 18 mg/kg, route intravenous; conditions: in vivo
Outline: (§3)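 Tumour-tissue pharmacokinetics in LLC tumour-bearing mice after a single iv injection of PTX at 18 mg/kg, equimolar to the conjugate at 30 mg/kg. Analyte concentrations were measured in tumour tissue over time (n=5 mice). Tmax is given in h and Cmax in nmol/g.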

[36] = Drug level in tumor of LLC tumor bearing C57BL/6N mouse treated with MTC-220 at 30 mg/kg, iv up to 24 hrs by LC-MS/MS analysis relative to paclitaxel alone; format: ADME, organism-based, Neoplasm; conditions: in vivo; outline: as §2
[37] = AUC (0 to t) in tumor of LLC tumor bearing C57BL/6N mouse at 18 mg/kg, iv up to 24 hrs by LC-MS/MS analysis; format: ADME, organism-based, Neoplasm; conditions: in vivo; outline: as §3

T1 sequence (Q9HC29 whole entry, the tested form may be a part): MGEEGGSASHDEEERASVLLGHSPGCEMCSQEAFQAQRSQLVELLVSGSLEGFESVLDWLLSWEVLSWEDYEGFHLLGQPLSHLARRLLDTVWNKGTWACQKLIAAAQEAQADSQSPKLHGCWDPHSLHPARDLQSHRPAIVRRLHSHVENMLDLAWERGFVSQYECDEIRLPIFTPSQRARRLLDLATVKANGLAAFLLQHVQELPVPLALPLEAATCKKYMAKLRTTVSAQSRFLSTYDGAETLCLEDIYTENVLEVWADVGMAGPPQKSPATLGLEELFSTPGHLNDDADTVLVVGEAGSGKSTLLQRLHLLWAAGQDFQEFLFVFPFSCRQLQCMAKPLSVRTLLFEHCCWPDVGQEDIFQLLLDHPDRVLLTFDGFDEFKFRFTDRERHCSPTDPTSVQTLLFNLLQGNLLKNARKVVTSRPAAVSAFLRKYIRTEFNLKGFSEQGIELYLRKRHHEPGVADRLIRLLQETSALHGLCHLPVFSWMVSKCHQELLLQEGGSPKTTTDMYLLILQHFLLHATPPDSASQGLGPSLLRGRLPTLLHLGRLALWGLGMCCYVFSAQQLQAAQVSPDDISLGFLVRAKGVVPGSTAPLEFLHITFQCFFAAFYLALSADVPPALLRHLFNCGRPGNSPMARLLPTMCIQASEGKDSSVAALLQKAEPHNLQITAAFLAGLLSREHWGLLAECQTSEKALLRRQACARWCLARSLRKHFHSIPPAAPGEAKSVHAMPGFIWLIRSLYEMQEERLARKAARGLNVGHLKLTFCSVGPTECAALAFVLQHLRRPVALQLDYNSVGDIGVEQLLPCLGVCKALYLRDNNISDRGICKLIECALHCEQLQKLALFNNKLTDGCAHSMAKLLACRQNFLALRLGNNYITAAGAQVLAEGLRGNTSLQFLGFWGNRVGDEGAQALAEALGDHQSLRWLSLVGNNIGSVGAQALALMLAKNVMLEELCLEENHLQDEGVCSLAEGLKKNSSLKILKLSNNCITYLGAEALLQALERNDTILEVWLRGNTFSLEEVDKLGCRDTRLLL
Sequence of Receptor-interacting serine/threonine-protein kinase 2 (Homo sapiens) (O43353 whole entry, the tested form may be a part): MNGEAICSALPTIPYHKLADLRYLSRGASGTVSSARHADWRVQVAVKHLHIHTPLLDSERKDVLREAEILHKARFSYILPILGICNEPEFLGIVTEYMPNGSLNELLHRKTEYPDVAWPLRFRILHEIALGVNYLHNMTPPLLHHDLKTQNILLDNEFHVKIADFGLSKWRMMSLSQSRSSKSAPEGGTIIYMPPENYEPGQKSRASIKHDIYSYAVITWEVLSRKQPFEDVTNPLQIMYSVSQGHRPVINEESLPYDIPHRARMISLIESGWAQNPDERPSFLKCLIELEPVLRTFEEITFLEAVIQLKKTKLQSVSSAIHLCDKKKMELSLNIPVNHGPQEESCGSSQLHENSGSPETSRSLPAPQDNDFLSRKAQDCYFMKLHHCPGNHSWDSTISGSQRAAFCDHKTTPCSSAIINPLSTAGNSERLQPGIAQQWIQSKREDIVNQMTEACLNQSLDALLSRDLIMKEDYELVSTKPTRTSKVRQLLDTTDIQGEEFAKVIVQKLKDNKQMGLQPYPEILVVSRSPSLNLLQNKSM

SMILES: CC(=O)O[C@H]1C(=O)[C@@]2(C)[C@H]([C@H](OC(=O)c3ccccc3)[C@]3(O)C[C@H](OC(=O)[C@H](OC(=O)CCC(=O)NCCCC[C@H](NC(=O)CC[C@@H](NC(=O)[C@H](C)NC(=O)/C=C/c4ccc(Cl)cc4)C(N)=O)C(N)=O)[C@@H](NC(=O)c4ccccc4)c4ccccc4)C(C)=C1C3(C)C)[C@]1(OC(C)=O)CO[C@@H]1C[C@@H]2O
- Cmax [1]: 1.01 nmol/g
- Tmax [2]: 10.4 h
- AUCt [3]: 16.27 nmol·h/g
- Tmax [4]: 12 h
- Cmax [5]: 15.39 nmol/g
- Cmax [6]: 5.83 nmol/g
- AUCt [7]: 211.02 nmol·h/g
- AUCt [8]: 89.63 nmol·h/g

SMILES: CC(=O)O[C@@]12CO[C@@H]1C[C@H](O)[C@@]1(C)C(=O)[C@H](O)C3=C(C)[C@@H](OC(=O)[C@H](O)[C@@H](NC(=O)OC(C)(C)C)c4ccccc4)C[C@@](O)([C@@H](OC(=O)c4ccccc4)[C@H]21)C3(C)C [DOCETAXEL ANHYDROUS]
- IC50 [9]: 5.01 µM

SMILES: C[C@H](NC(=O)/C=C/c1ccc(Cl)cc1)C(=O)N[C@H](CCC(=O)N[C@@H](CCCCNC(=O)CCC(=O)O)C(N)=O)C(N)=O
- Activity [10]: Non-Toxic
- TGI [11]: inactive
- inhibition activity call (active/not active) [9]: inactive
- Activity [12]: inactive
- Activity [13]: Non-Toxic

SMILES: CC(=O)O[C@H]1C(=O)[C@@]2(C)[C@H]([C@H](OC(=O)c3ccccc3)[C@]3(O)C[C@H](OC(=O)[C@H](OCCC(=O)NCCCC[C@H](NC(=O)CC[C@@H](NC(=O)[C@H](C)NC(=O)/C=C/c4ccc(Cl)cc4)C(N)=O)C(N)=O)[C@@H](NC(=O)c4ccccc4)c4ccccc4)C(C)=C1C3(C)C)[C@]1(OC(C)=O)CO[C@@H]1C[C@@H]2O
- inhibition [14]: Active
- inhibition [15]: Dose-dependent effect
- fold change (FC) [16]: 2
- inhibition [17]: 50%
- inhibition [18]: Dose-dependent effect
- inhibition [19]: Active
- inhibition [20]: Dose-dependent effect
- inhibition [21]: Dose-dependent effect
- TGI [22]: Active
- inhibition [23]: Dose-dependent effect
- TGI [24]: inactive
- inhibition activity call (active/not active) [9]: Active
- Activity [25]: Non-Toxic
- inhibition [26]: inactive
- inhibition [27]: Dose-dependent effect
- inhibition [28]: Dose-dependent effect
- inhibition [29]: inactive
- inhibition [30]: Dose-dependent effect
- Activity [31]: Non-Toxic
- inhibition [32]: Dose-dependent effect
- inhibition [33]: Dose-dependent effect

SMILES: CC(=O)O[C@H]1C(=O)[C@@]2(C)[C@H]([C@H](OC(=O)c3ccccc3)[C@]3(O)C[C@H](OC(=O)[C@H](O)[C@@H](NC(=O)c4ccccc4)c4ccccc4)C(C)=C1C3(C)C)[C@]1(OC(C)=O)CO[C@@H]1C[C@@H]2O [PACLITAXEL]
- Tmax [34]: 1.05 h
- Cmax [35]: 4.85 nmol/g
- fold change (FC) [36]: 2
- IC50 [9]: 7.94 µM
- AUCt [37]: 46.62 nmol·h/g
